Assay [1] concerns A549. As to the kind of experiment: Inhibition of bleomycin-induced unscheduled DNA synthesis in human A549 cells at 3 uM. It is filed as functional, cell-based. Put shortly:
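A549 cells (~5×10^5) treated with 10 mM bleomycin for 30 min at 37 °C. Then 10 mM hydroxyurea, 2 mM nicotinamide, 5 µCi [3H]thymidine and inhibitor added, incubated 3 h. Stopped with ice-cold saline. Cells collected and TCA-precipitated on ice 30 min for scintillation counting of incorporated label. Run in triplicate.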

In assay [2] the test system is A549. As to the kind of experiment: Effect on DNA polymerase beta expression in human A549 cells at 3 uM after 48 hrs by Western blot analysis. It is filed as functional, cell-based. Put shortly: (§1)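 A549 cells grown in Ham's F12K with 10% fetal calf serum, exposed 48 h to compound. Whole-cell extracts prepared by freeze/thaw lysis, cleared at 15,000 × g. Extracts resolved on 15% SDS-PAGE, transferred to PVDF and probed with anti-human pol β antibody. Anti-β-actin served as loading control. HRP anti-goat IgG detection, followed by densitometric quantification.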
For orientation: In western blotting, separated proteins are transferred to a membrane and probed.

Assay [3] has as its system A549. As to the kind of experiment: Cytotoxicity against human A549 cells after 48 hrs by MTT assay. As to conditions: A549, 48 h.
The test system of assay [4] is A549. Nature of the assay: Effect on DNA polymerase beta expression in human A549 cells at 6 uM after 48 hrs by Western blot analysis. It is filed as functional, cell-based. Put shortly:
as §1

For assay [5], the system named is A549. As to the kind of experiment: Inhibition of bleomycin-induced unscheduled DNA synthesis in human A549 cells at 6 uM. It is filed as functional, cell-based. Put shortly:
(§2)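 A549 cells (~5×10^5) treated with 10 mM bleomycin for 30 min at 37 °C. DMSO, 10 mM hydroxyurea, 2 mM nicotinamide, 5 μCi [3H]thymidine and inhibitor then added, triplicate flasks per concentration. Incubated 3 h, stopped with ice-cold saline. Cells pelleted and treated with ice-cold 5% TCA for 30 min; incorporated radioactivity read by scintillation counting.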

The subject of assay [6] is A549. As to the kind of experiment: Effect on DNA polymerase beta expression in human A549 cells at 25 uM after 48 hrs by Western blot analysis. It is filed as functional, cell-based. Put shortly:
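A549 cells grown at 37 °C, 5% CO2 in Kaighn's F12 with 10% fetal calf serum, exposed 48 h to inhibitor at 25 μM (final DMSO <0.05%). Whole-cell extracts made by freeze/thaw, then resolved on 15% SDS-PAGE and blotted to PVDF. Probed with anti-human pol β antibody, with anti-β-actin as loading control. HRP detection; bands scanned and quantified.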

The test system of assay [7] is A549. Nature of the assay: Inhibition of bleomycin-induced unscheduled DNA synthesis in human A549 cells at 25 uM. It is filed as functional, cell-based. Put shortly:
as §2

The target in assay [8] is DNA polymerase beta (Rattus norvegicus) (UniProt P06766). Nature of the assay: Inhibition of lyase activity of DNA polymerase beta.
The target is the same in assay [9]. As to the kind of experiment: Inhibition of polymerase activity of DNA polymerase beta.

The source made the active and inactive calls. No cut-off for these calls is given here.

What is called IC50 is the concentration needed to halve the response being measured. Read a low IC50 as greater potency in that assay.

`C=C(C)[C@@H]1CC[C@]2(C(=O)O)CC[C@]3(C)[C@H](CC[C@@H]4[C@@]5(C)CC[C@H](O)C(C)(C)[C@@H]5CC[C@]43C)[C@@H]12` [BETULINIC ACID]: in the assay with A549 [1], the outcome was Active. Moreover, the outcome in the assay with A549 [2] was inactive. In the assay on A549 [3], this molecule gave an IC50 of 6.65 µM.
As to `O=c1ccc2ccc(Oc3cc4ccc(O)cc4oc3=O)cc2o1` [EDGEWORIN], the result in the assay with A549 [4] was inactive. In the assay with A549 [5], the result was Active. In addition, in the assay with A549 [3], the half-maximal inhibitory concentration (IC50) turned out to be 80.2 µM.
Turning to `CC1(C)CC[C@]2(C(=O)O)CC[C@]3(C)C(=CC[C@@H]4[C@@]5(C)CC[C@H](O)C(C)(C)[C@@H]5CC[C@]43C)[C@@H]2C1` [OLEANOLIC_ACID], in the assay with A549 [6], the result was inactive. In addition, in the assay with A549 [7], the result was Active. The half-inhibitory concentration (IC50) in assay [8] was 26.3 µM; in the assay with A549 [3] it was more than 100 µM; in assay [9], 25 µM.
For the molecule `CC[C@H](/C=C/[C@@H](C)[C@H]1CC[C@H]2[C@@H]3CC=C4C[C@@H](O)CC[C@]4(C)[C@H]3CC[C@]12C)C(C)C` [STIGMASTEROL], the outcome in the assay on A549 [4] was inactive. The figures for the half-maximal inhibitory concentration (IC50) (in assay [8]; in the assay with A549 [3]; in [9]) were 60.3 µM, 98.2 µM and more than 250 µM, respectively.

The values are drawn from ChEMBL document CHEMBL1144753, “Inhibitors of DNA polymerase beta: activity and mechanism” (Bioorg Med Chem, 2008).
